This note sets out measurements from PMC7452071 (Acta Pharmaceutica Sinica. B, 2019).

One series concerns the target TOP1 (Bos taurus, UniProt F1MN93). Kind of series: TOP1-mediated pBR322 DNA relaxation assay. The series is classed as biochemical. The note with it: 100 μmol/L.
For another series, the system named is γH2AX in HCT116 cells. Kind of series: Western blot for γH2AX. Type of series: cell-based, human. Conditions: 0.5 and 5 μmol/L, 24 h. The gist of the method:
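HCT116 seeded at 35 × 10^4 cells/well, treated 24 h with test compound or vehicle. Cells washed in cold PBS, lysed 30 min on ice in RIPA with protease and phosphatase inhibitors, protein quantified by BCA. 30 μg resolved by SDS-PAGE, transferred to PVDF, blocked 2 h in 5% BSA, primary antibody overnight at 4 °C, secondary 1.5 h, infrared imaging.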
For orientation: In western blotting, separated proteins are transferred to a membrane and probed.

The target in the next series is TOP2α (Homo sapiens, UniProt P11388). Nature of the series: TOP2-mediated pBR322 DNA relaxation assay. The series is classed as biochemical.
The target of series [1] is human recombinant HDAC1 enzyme (Homo sapiens, UniProt Q13547). Kind of series: HDACs activity assay, HDAC1. The series is classed as biochemical.
The subject of the next series is HCT116 (colon cancer). Nature of the series: In vitro cell viability assay. The note with it: Homo sapiens. The series is classed as cell-based.
Another series deals with A549 (lung cancer). Kind of series: In vitro cell viability assay. Type of series: cell-based. The note with it: Homo sapiens, A549, 48 h, read-out: IC50 A549.
The test system of series [2] is HCT116, MCF-7 and A549 cell lines. Kind of series: In vitro cell viability assay. The series is classed as cell-based. The note with it: Homo sapiens, read-out: IC50 range against the three tested cell lines. The gist of the method:
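Cells were grown in 10% FBS at 37 °C, 5% CO2, seeded in DMEM and held 24 h to 60%–70% confluency. They were then exposed to graded test compound concentrations or vehicle for 48 h. 10% CCK8 was added for 1–4 h at 37 °C and absorbance read at 450. IC50 was computed by the Logit method; three experiments.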

The test system of a further series is MCF-7 (breast cancer). Nature of the series: In vitro cell viability assay. The series is classed as cell-based. Conditions: Homo sapiens, MCF7, 48 h, read-out: IC50 MCF-7.
In a further series the test system is HCT116 xenograft. Nature of the series: In vivo tumor growth inhibition assay against HCT116 xenograft. Conditions: bid.
The test system of series [3] is hematological cell lines (HL60, K562 and HEL). Kind of series: Antiproliferative activity, hematological cell lines together. Type of series: cell-based. Conditions: read-out: IC50 range toward hematological cell lines.
Series [4] in a line: In vitro metabolic stability in mice liver microsomes. The series is classed as in vitro ADME. Conditions: female, ICR, mouse, liver microsomes, pH 7.4.
[5] abbreviates: HCT-116, 48 h, read-out: IC50 HCT116.

Read-outs that look alike come from different tables or passages of the source. Some results are limits rather than exact numbers.

Chain of human recombinant HDAC1 enzyme (Q13547 whole entry): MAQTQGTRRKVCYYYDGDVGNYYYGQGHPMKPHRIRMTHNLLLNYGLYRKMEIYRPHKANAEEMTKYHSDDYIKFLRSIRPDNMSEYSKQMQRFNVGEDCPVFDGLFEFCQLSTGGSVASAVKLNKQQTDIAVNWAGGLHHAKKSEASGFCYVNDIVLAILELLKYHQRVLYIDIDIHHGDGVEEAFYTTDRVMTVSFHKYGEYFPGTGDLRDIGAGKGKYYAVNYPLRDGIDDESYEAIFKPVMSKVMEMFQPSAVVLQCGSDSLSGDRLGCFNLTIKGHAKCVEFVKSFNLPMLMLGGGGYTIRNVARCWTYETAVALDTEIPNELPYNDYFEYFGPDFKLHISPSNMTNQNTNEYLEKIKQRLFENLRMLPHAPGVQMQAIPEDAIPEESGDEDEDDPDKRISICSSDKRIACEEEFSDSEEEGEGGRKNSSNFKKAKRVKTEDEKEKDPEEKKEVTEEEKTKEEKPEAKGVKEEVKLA
Chain of TOP2α (P11388 whole entry): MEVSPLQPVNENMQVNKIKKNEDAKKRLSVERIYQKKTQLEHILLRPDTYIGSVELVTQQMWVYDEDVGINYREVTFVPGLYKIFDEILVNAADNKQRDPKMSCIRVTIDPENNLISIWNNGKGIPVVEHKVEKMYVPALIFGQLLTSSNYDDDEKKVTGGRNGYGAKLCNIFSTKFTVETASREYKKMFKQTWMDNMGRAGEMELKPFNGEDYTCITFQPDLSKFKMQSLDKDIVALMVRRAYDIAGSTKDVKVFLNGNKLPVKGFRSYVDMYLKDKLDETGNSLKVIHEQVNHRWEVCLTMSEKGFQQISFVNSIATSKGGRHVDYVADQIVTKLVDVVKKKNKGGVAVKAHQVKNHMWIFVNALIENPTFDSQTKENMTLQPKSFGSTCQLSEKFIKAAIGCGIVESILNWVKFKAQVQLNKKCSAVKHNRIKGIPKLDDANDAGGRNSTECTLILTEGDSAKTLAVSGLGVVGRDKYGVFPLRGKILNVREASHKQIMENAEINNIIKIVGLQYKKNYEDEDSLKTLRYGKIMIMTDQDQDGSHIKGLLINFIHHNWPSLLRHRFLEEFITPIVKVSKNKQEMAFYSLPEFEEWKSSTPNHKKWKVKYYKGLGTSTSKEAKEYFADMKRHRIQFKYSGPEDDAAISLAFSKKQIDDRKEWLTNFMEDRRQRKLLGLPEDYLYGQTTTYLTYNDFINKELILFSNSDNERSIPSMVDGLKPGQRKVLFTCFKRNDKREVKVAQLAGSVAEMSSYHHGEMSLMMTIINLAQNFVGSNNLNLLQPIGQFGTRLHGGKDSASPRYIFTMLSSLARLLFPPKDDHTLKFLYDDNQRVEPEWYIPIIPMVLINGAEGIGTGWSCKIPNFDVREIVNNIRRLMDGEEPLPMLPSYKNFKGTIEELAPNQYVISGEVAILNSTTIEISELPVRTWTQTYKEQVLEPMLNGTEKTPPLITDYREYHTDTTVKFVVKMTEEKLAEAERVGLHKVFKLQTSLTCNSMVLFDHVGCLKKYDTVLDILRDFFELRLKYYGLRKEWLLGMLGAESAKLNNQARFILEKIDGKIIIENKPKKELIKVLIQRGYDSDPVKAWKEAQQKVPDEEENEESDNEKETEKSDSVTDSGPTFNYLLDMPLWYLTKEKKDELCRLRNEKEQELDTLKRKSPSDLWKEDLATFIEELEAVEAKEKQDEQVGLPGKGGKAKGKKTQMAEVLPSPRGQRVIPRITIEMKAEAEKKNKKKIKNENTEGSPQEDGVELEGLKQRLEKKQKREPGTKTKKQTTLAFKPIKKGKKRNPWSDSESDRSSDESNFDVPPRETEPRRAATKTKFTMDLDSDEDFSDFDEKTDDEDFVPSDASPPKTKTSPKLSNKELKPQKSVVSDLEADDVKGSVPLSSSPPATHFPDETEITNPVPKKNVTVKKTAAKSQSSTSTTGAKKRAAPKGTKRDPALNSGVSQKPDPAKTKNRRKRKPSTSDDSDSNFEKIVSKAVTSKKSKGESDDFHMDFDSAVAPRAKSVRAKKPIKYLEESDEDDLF
Chain of TOP1 (F1MN93 1-767): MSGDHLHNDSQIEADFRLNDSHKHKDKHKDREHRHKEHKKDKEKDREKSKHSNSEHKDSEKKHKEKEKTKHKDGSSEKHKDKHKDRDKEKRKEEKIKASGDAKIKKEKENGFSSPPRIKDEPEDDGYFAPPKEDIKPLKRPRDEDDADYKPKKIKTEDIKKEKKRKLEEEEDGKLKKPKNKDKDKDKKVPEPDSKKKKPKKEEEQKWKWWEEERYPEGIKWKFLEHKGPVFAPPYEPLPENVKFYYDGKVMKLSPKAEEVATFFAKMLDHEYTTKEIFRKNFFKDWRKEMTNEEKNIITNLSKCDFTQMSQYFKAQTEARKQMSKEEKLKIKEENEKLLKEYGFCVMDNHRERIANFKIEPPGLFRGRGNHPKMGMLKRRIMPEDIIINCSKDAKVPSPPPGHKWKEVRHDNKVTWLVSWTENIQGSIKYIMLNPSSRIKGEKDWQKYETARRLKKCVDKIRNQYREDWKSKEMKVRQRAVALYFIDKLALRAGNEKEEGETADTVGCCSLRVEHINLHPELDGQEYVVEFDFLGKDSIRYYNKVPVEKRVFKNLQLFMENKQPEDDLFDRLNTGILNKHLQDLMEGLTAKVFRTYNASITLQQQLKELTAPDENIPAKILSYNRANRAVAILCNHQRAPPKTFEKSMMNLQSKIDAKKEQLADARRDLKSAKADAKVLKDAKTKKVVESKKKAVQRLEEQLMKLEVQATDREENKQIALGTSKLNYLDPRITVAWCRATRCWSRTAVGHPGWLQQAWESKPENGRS

For `CC[C@@]1(O)C(=O)OCc2c1cc1n(c2=O)Cc2cc3ccccc3nc2-1` [CPT, Camptothecin], the “TOP1 relaxation activity (supercoiled DNA band)” value at TOP1 was “obviously supercoiled DNA accumulation”.

Regarding `O=C(CCCCCCC(=O)Nc1ccccc1)NO` [Compound 1, vorinostat], the “Expression of γH2AX” value in the series on γH2AX in HCT116 cells was “no increase”.

On to `CN1c2ccccc2C(=O)N2[C@H](C(=O)NCCCCCCC(=O)NO)Cc3c([nH]c4ccccc34)[C@@H]12` [Compound 20a, (7S,13bS)-N-(7-(Hydroxyamino)-7-oxoheptyl)-14-methyl-5-oxo-5,7,8,13,13b,14-hexahydroindolo[2′,3′:3,4]pyrido[2,1-b]quinazoline-7-carboxamide], for which the “TOP2 inhibitory activity (relaxation assay)” value (from here on “TOP2 inhibitory activity”) on TOP2α (100 μmol/L) was “inactive”. Also, the IC50 (in general, the concentration that gives 50% inhibition) in series [1] is 27 ± 2.3 nM; with HCT116 (colon cancer) (setting [5]) it was 7200 ± 520 nM; in the series with A549 (lung cancer), 27000 ± 2100 nM; in series [2], 7200 to 27000 nM; in the series with MCF-7 (breast cancer) it was 15000 ± 2500 nM.

In the case of `CN1c2ccccc2C(=O)N2[C@H](C(=O)NCCCCCC(=O)NO)Cc3c([nH]c4ccccc34)[C@@H]12` [Compound 20b, (7S,13bS)-N-(6-(Hydroxyamino)-6-oxohexyl)-14-methyl-5-oxo-5,7,8,13,13b,14-hexahydroindolo[2′,3′:3,4]pyrido[2,1-b]quinazoline-7-carboxamide], at TOP2α (100 μmol/L), the “TOP2 inhibitory activity” value is “inactive”. In addition, the concentration for half-maximal inhibition (IC50) in [1] is 53 ± 4.5 nM; in the series with HCT116 (colon cancer) (setting [5]) it was 11000 ± 1300 nM; with A549 (lung cancer) it was above 50000 nM; with MCF-7 (breast cancer), above 50000 nM.

In the case of `CN1c2ccccc2C(=O)N2[C@H](C(=O)Nc3ccc(/C=C/C(=O)NO)cc3)Cc3c([nH]c4ccccc34)[C@@H]12` [Compound 25a, (7S,13bS)-N-(4-((E)-3-(Hydroxyamino)-3-oxoprop-1-en-1-yl)phenyl)-14-methyl-5-oxo-5,7,8,13,13b,14-hexahydroindolo[2′,3′:3,4]pyrido[2,1-b]quinazoline-7-carboxamide], the “TOP2 inhibitory activity” value at TOP2α (50 μmol/L) and at TOP2α (100 μmol/L) was “remarkable TOP2 inhibitory activities” in each case. In addition, the “Tumor growth inhibition (TGI)” value with HCT116 xenograft (20 mg/kg, i.p., 14 consecutive days) amounted to 2.2%. Also, the IC50 in [1] is 89 ± 6.2 nM; in series [3] it was 340 to 1000 nM; in the series on HCT116 (colon cancer) (setting [5]), 630 ± 520 nM; in the series on A549 (lung cancer) it was 10000 ± 1200 nM; with MCF-7 (breast cancer), 3000 ± 250 nM. Besides, the half-life (usually the time in which the quantity being followed falls by half) at 1 μmol/L in series [4] came out at 9.86 min.

For `CN1c2ccccc2C(=O)N2[C@H](C(=O)Nc3cccc(/C=C/C(=O)NO)c3)Cc3c([nH]c4ccccc34)[C@@H]12` [Compound 25b, (7S,13bS)-N-(3-((E)-3-(Hydroxyamino)-3-oxoprop-1-en-1-yl)phenyl)-14-methyl-5-oxo-5,7,8,13,13b,14-hexahydroindolo[2′,3′:3,4]pyrido[2,1-b]quinazoline-7-carboxamide], the “TOP2 inhibitory activity” value at TOP2α (50 μmol/L) and at TOP2α (100 μmol/L) was “remarkable TOP2 inhibitory activities” each time. The IC50 was found to be 31 ± 2.3 nM in series [1], 520 ± 360 nM with HCT116 (colon cancer) (setting [5]), 15000 ± 1400 nM in the series on A549 (lung cancer) and 2200 ± 180 nM in the series on MCF-7 (breast cancer).

As to `CN1c2ccc(F)cc2C(=O)N2[C@H](C(=O)Nc3ccc(C(=O)Nc4ccccc4N)cc3)Cc3c([nH]c4ccccc34)[C@@H]12` [Compound 30b, (7S,13bS)-N-(4-((2-Aminophenyl)carbamoyl)phenyl)-3-fluoro-14-methyl-5-oxo-5,7,8,13,13b,14-hexahydroindolo[2′,3′:3,4]pyrido[2,1-b]quinazoline-7-carboxamide], the IC50 in series [1] was 180 ± 20 nM; with HCT116 (colon cancer) (setting [5]), 2400 ± 220 nM; in the series on HCT116 (colon cancer) (HCT-116, read-out: IC50 HCT116) it was 3600 nM; in the series on A549 (lung cancer) it was 7900 ± 680 nM; with MCF-7 (breast cancer), above 50000 nM.

Turning to `CN1c2ccccc2C(=O)N2[C@H](C(=O)Nc3ccc(C(=O)NO)cc3)Cc3c([nH]c4ccccc34)[C@@H]12` [Compound 32, (7S,13bS)-N-(4-(Hydroxycarbamoyl)phenyl)-14-methyl-5-oxo-5,7,8,13,13b,14-hexahydroindolo[2′,3':3,4]pyrido[2,1-b]quinazoline-7-carboxamide], the “TOP2 inhibitory activity” value at TOP2α (50 μmol/L) and on TOP2α (100 μmol/L) was “remarkable TOP2 inhibitory activities” throughout. The half-maximal inhibitory concentration (IC50) in series [1] worked out at 260 ± 24 nM; in the series with HCT116 (colon cancer) (setting [5]) it was 2200 ± 180 nM; in the series on A549 (lung cancer), 11000 ± 1200 nM; in the series with MCF-7 (breast cancer) it was 13000 ± 1400 nM.

For `CN1c2ccccc2C(=O)N2[C@@H](C(=O)Nc3ccc(/C=C/C(=O)NO)cc3)Cc3c([nH]c4ccccc34)[C@H]12` [ent-25a, (7R,13bR)-N-(4-((E)-3-(Hydroxyamino)-3-oxoprop-1-en-1-yl)phenyl)-14-methyl-5-oxo-5,7,8,13,13b,14-hexahydroindolo[2′,3′:3,4]pyrido[2,1-b]quinazoline-7-carboxamide], the IC50 was found to be 18 ± 1.6 nM in series [1], 530 ± 450 nM with HCT116 (colon cancer) (setting [5]), 2800 ± 220 nM with A549 (lung cancer) and 1600 ± 140 nM in the series on MCF-7 (breast cancer).

In the case of `CN1c2ccccc2C(=O)N2[C@@H](C(=O)Nc3cccc(/C=C/C(=O)NO)c3)Cc3c([nH]c4ccccc34)[C@H]12` [ent-25b, (7R,13bR)-N-(3-((E)-3-(Hydroxyamino)-3-oxoprop-1-en-1-yl)phenyl)-14-methyl-5-oxo-5,7,8,13,13b,14-hexahydroindolo[2′,3′:3,4]pyrido[2,1-b]quinazoline-7-carboxamide], the concentration for half-maximal inhibition (IC50) in series [1] worked out at 10 ± 0.6 nM; in the series with HCT116 (colon cancer) (setting [5]), 3100 ± 280 nM; in the series on A549 (lung cancer) it was 20000 ± 2400 nM; in the series with MCF-7 (breast cancer) it was 12000 ± 1500 nM.

`CN1c2ccccc2C(=O)N2[C@@H](C(=O)Nc3ccc(C(=O)Nc4ccccc4N)cc3)Cc3c([nH]c4ccccc34)[C@H]12` [ent-30a, (7R,13bR)-N-(4-((2-Aminophenyl)carbamoyl)phenyl)-14-methyl-5-oxo-5,7,8,13,13b,14-hexahydroindolo[2′,3′:3,4]pyrido[2,1-b]quinazoline-7-carboxamide]: the IC50 is 22 ± 2.1 nM in series [1], 2900 ± 2000 nM in the series on HCT116 (colon cancer) (setting [5]), 5400 ± 480 nM in the series with A549 (lung cancer) and 17000 ± 1800 nM in the series with MCF-7 (breast cancer).

For `CN1c2ccccc2C(=O)N2[C@@H](C(=O)Nc3ccc(C(=O)NO)cc3)Cc3c([nH]c4ccccc34)[C@H]12` [ent-32, (7R,13bR)-N-(4-(Hydroxycarbamoyl)phenyl)-14-methyl-5-oxo-5,7,8,13,13b,14-hexahydroindolo[2′,3′:3,4]pyrido[2,1-b]quinazoline-7-carboxamide], the IC50 in series [1] came to 10 ± 0.8 nM; with HCT116 (colon cancer) (setting [5]), 1600 ± 130 nM; with A549 (lung cancer), 12000 ± 1500 nM; in the series with MCF-7 (breast cancer) it was 5300 ± 500 nM.

With “Evodiamine [Compound 6, reference compound]”, in the series on HCT116 xenograft (150 mg/kg, p.o., 21 days (dose of the combination not given)), the “Tumor growth inhibition (TGI)” value amounted to 45.53%. The “Expression of γH2AX” value with γH2AX in HCT116 cells is reported as “no increase”.
